# ChEMBL document CHEMBL4152188, “Design, synthesis and biological evaluation of C(4) substituted monobactams as antibacterial agents against multidrug-resistant Gram-negative bacteria” (Eur J Med Chem, 2018)
# How the values were obtained:
# Type in all cases: functional
# [1] = system: Escherichia coli; experiment: Antibacterial activity against extended-spectrum beta-lactamase producing Escherichia coli isolate 212648 after 18 hrs by CLSI broth microdilution method; settings: isolate 212648, 18 h
# [2] = system: Escherichia coli; experiment: Selectivity index, ratio of MIC for against extended-spectrum beta-lactamase producing Escherichia coli isolate 208687 to MIC for extended-spectrum beta-lactamase producing Escherichia coli isolate 208687 in presence of BPL
# [3] = system: Escherichia coli; experiment: Antibacterial activity against Escherichia coli isolate 210737 after 18 hrs by CLSI broth microdilution method; settings: isolate 210737, 18 h
# [4] = system: Escherichia coli; experiment: Antibacterial activity against extended-spectrum beta-lactamase producing Escherichia coli isolate 208687 after 18 hrs by CLSI broth microdilution method; settings: isolate 208687, 18 h
# [5] = system: Escherichia coli; experiment: Antibacterial activity against extended-spectrum beta-lactamase producing Escherichia coli isolate 208687 after 18 hrs in presence of BPL by CLSI broth microdilution method; settings: isolate 208687, 18 h
# Summary of the method: (§1)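 CLSI broth microdilution against clinical isolates (ESBL E. coli, KPC-2 MDR K. pneumoniae, IMP-4 MDR P. aeruginosa; five per species). Iron limitation: Mueller-Hinton broth supplemented with 16 mg/liter 2,2'-bipyridyl to complex iron and induce iron uptake systems. Read-out: MIC.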
# [6] = system: Escherichia coli; experiment: Antibacterial activity against Escherichia coli isolate 210737 after 18 hrs in presence of BPL by CLSI broth microdilution method; settings: isolate 210737, 18 h; summary of the method: as §1
# [7] = system: Escherichia coli; experiment: Selectivity index, ratio of MIC for against Escherichia coli isolate 210737 to MIC for Escherichia coli isolate 210737 in presence of BPL
# [8] = system: Escherichia coli; experiment: Antibacterial activity against extended-spectrum beta-lactamase producing Escherichia coli isolate 212648 after 18 hrs in presence of BPL by CLSI broth microdilution method; settings: isolate 212648, 18 h; summary of the method: as §1
# [9] = system: Escherichia coli; experiment: Selectivity index, ratio of MIC for against extended-spectrum beta-lactamase producing Escherichia coli isolate 212648 to MIC for extended-spectrum beta-lactamase producing Escherichia coli isolate 212648 in presence of BPL
# [10] = system: Escherichia coli; experiment: Antibacterial activity against extended-spectrum beta-lactamase producing Escherichia coli isolate 209285 after 18 hrs by CLSI broth microdilution method; settings: isolate 209285, 18 h
# [11] = system: Escherichia coli; experiment: Antibacterial activity against extended-spectrum beta-lactamase producing Escherichia coli isolate 209285 after 18 hrs in presence of BPL by CLSI broth microdilution method; settings: isolate 209285, 18 h; summary of the method: as §1
# [12] = system: Escherichia coli; experiment: Selectivity index, ratio of MIC for against extended-spectrum beta-lactamase producing Escherichia coli isolate 209285 to MIC for extended-spectrum beta-lactamase producing Escherichia coli isolate 209285 in presence of BPL
# [13] = system: Escherichia coli; experiment: Antibacterial activity against extended-spectrum beta-lactamase producing Escherichia coli isolate 106342 after 18 hrs by CLSI broth microdilution method; settings: isolate 106342, 18 h
# [14] = system: Escherichia coli; experiment: Antibacterial activity against extended-spectrum beta-lactamase producing Escherichia coli isolate 106342 after 18 hrs in presence of BPL by CLSI broth microdilution method; settings: isolate 106342, 18 h; summary of the method: as §1
# [15] = system: Escherichia coli; experiment: Selectivity index, ratio of MIC for against extended-spectrum beta-lactamase producing Escherichia coli isolate 106342 to MIC for extended-spectrum beta-lactamase producing Escherichia coli isolate 106342 in presence of BPL
# [16] = system: Klebsiella pneumoniae; experiment: Antibacterial activity against KPC-2 producing Klebsiella pneumoniae isolate 212423 after 18 hrs by CLSI broth microdilution method; settings: isolate 212423, 18 h
# [17] = system: Klebsiella pneumoniae; experiment: Antibacterial activity against KPC-2 producing Klebsiella pneumoniae isolate 212423 after 18 hrs in presence of BPL by CLSI broth microdilution method; settings: isolate 212423, 18 h; summary of the method: as §1
# [18] = system: Klebsiella pneumoniae; experiment: Selectivity index, ratio of MIC for against KPC-2 producing Klebsiella pneumoniae isolate 212423 to MIC for against KPC-2 producing Klebsiella pneumoniae isolate 212423 in presence of BPL
# [19] = system: Klebsiella pneumoniae; experiment: Antibacterial activity against KPC-2 producing Klebsiella pneumoniae isolate 209632 after 18 hrs by CLSI broth microdilution method; settings: isolate 209632, 18 h
# [20] = system: Klebsiella pneumoniae; experiment: Antibacterial activity against KPC-2 producing Klebsiella pneumoniae isolate 209632 after 18 hrs in presence of BPL by CLSI broth microdilution method; settings: isolate 209632, 18 h; summary of the method: as §1
# [21] = system: Klebsiella pneumoniae; experiment: Selectivity index, ratio of MIC for against KPC-2 producing Klebsiella pneumoniae isolate 209632 to MIC for against KPC-2 producing Klebsiella pneumoniae isolate 209632 in presence of BPL
# [22] = system: Klebsiella pneumoniae; experiment: Antibacterial activity against KPC-2 producing Klebsiella pneumoniae isolate 209735 after 18 hrs by CLSI broth microdilution method; settings: isolate 209735, 18 h
# [23] = system: Klebsiella pneumoniae; experiment: Antibacterial activity against KPC-2 producing Klebsiella pneumoniae isolate 209735 after 18 hrs in presence of BPL by CLSI broth microdilution method; settings: isolate 209735, 18 h; summary of the method: as §1
# [24] = system: Klebsiella pneumoniae; experiment: Selectivity index, ratio of MIC for against KPC-2 producing Klebsiella pneumoniae isolate 209735 to MIC for against KPC-2 producing Klebsiella pneumoniae isolate 209735 in presence of BPL
# [25] = system: Klebsiella pneumoniae; experiment: Antibacterial activity against KPC-2 producing Klebsiella pneumoniae isolate 212232 after 18 hrs by CLSI broth microdilution method; settings: isolate 212232, 18 h
# [26] = system: Klebsiella pneumoniae; experiment: Antibacterial activity against KPC-2 producing Klebsiella pneumoniae isolate 212232 after 18 hrs in presence of BPL by CLSI broth microdilution method; settings: isolate 212232, 18 h; summary of the method: as §1
# [27] = system: Klebsiella pneumoniae; experiment: Selectivity index, ratio of MIC for against KPC-2 producing Klebsiella pneumoniae isolate 212232 to MIC for against KPC-2 producing Klebsiella pneumoniae isolate 212232 in presence of BPL
# [28] = system: Klebsiella pneumoniae; experiment: Antibacterial activity against KPC-2 producing Klebsiella pneumoniae isolate 212229 after 18 hrs by CLSI broth microdilution method; settings: isolate 212229, 18 h
# [29] = system: Klebsiella pneumoniae; experiment: Antibacterial activity against KPC-2 producing Klebsiella pneumoniae isolate 212229 after 18 hrs in presence of BPL by CLSI broth microdilution method; settings: isolate 212229, 18 h; summary of the method: as §1
# [30] = system: Klebsiella pneumoniae; experiment: Selectivity index, ratio of MIC for against KPC-2 producing Klebsiella pneumoniae isolate 212229 to MIC for against KPC-2 producing Klebsiella pneumoniae isolate 212229 in presence of BPL
# [31] = system: Pseudomonas aeruginosa; experiment: Antibacterial activity against IMP-4 producing Pseudomonas aeruginosa isolate 212886 after 18 hrs by CLSI broth microdilution method; settings: isolate 212886, 18 h
# [32] = system: Pseudomonas aeruginosa; experiment: Antibacterial activity against IMP-4 producing Pseudomonas aeruginosa isolate 212886 after 18 hrs in presence of BPL by CLSI broth microdilution method; settings: isolate 212886, 18 h; summary of the method: as §1
# [33] = system: Pseudomonas aeruginosa; experiment: Selectivity index, ratio of MIC for against IMP-4 producing Pseudomonas aeruginosa isolate 212886 to MIC for against IMP-4 producing Pseudomonas aeruginosa isolate 212886 in presence of BPL
# [34] = system: Pseudomonas aeruginosa; experiment: Antibacterial activity against IMP-4 producing Pseudomonas aeruginosa isolate 209471 after 18 hrs by CLSI broth microdilution method; settings: isolate 209471, 18 h
# [35] = system: Pseudomonas aeruginosa; experiment: Antibacterial activity against IMP-4 producing Pseudomonas aeruginosa isolate 209471 after 18 hrs in presence of BPL by CLSI broth microdilution method; settings: isolate 209471, 18 h; summary of the method: as §1
# [36] = system: Pseudomonas aeruginosa; experiment: Selectivity index, ratio of MIC for against IMP-4 producing Pseudomonas aeruginosa isolate 209471 to MIC for against IMP-4 producing Pseudomonas aeruginosa isolate 209471 in presence of BPL
# [37] = system: Pseudomonas aeruginosa; experiment: Antibacterial activity against IMP-4 producing Pseudomonas aeruginosa isolate 208247 after 18 hrs by CLSI broth microdilution method; settings: isolate 208247, 18 h
# [38] = system: Pseudomonas aeruginosa; experiment: Antibacterial activity against IMP-4 producing Pseudomonas aeruginosa isolate 208247 after 18 hrs in presence of BPL by CLSI broth microdilution method; settings: isolate 208247, 18 h; summary of the method: as §1
# [39] = system: Pseudomonas aeruginosa; experiment: Selectivity index, ratio of MIC for against IMP-4 producing Pseudomonas aeruginosa isolate 208247 to MIC for against IMP-4 producing Pseudomonas aeruginosa isolate 208247 in presence of BPL
# [40] = system: Pseudomonas aeruginosa; experiment: Antibacterial activity against IMP-4 producing Pseudomonas aeruginosa isolate 209321 after 18 hrs by CLSI broth microdilution method; settings: isolate 209321, 18 h
# [41] = system: Pseudomonas aeruginosa; experiment: Antibacterial activity against IMP-4 producing Pseudomonas aeruginosa isolate 209321 after 18 hrs in presence of BPL by CLSI broth microdilution method; settings: isolate 209321, 18 h; summary of the method: as §1
# [42] = system: Pseudomonas aeruginosa; experiment: Selectivity index, ratio of MIC for against IMP-4 producing Pseudomonas aeruginosa isolate 209321 to MIC for against IMP-4 producing Pseudomonas aeruginosa isolate 209321 in presence of BPL
# [43] = system: Pseudomonas aeruginosa; experiment: Antibacterial activity against IMP-4 producing Pseudomonas aeruginosa isolate 207272 after 18 hrs by CLSI broth microdilution method; settings: isolate 207272, 18 h
# [44] = system: Pseudomonas aeruginosa; experiment: Antibacterial activity against IMP-4 producing Pseudomonas aeruginosa isolate 207272 after 18 hrs in presence of BPL by CLSI broth microdilution method; settings: isolate 207272, 18 h; summary of the method: as §1
# [45] = system: Pseudomonas aeruginosa; experiment: Selectivity index, ratio of MIC for against IMP-4 producing Pseudomonas aeruginosa isolate 207272 to MIC for against IMP-4 producing Pseudomonas aeruginosa isolate 207272 in presence of BPL
smiles,measurement,setting,value
CC(C)C(O/N=C(\C(=O)N[C@@H]1C(=O)N(S(=O)(=O)O)[C@@H]1CO)c1csc(N)n1)c1cc(=O)c(O)cn1O (stereo not given in full),MIC,[1],64 µg/mL
same,Selectivity Index,[2],2
same,MIC,[3],> 64 µg/mL
same,MIC,[4],64 µg/mL
same,MIC,[5],32 µg/mL
same,MIC,[6],> 64 µg/mL
same,Selectivity Index,[7],1 - 2
same,MIC,[8],64 µg/mL
same,Selectivity Index,[9],1
same,MIC,[10],64 µg/mL
same,MIC,[11],32 µg/mL
same,Selectivity Index,[12],2
same,MIC,[13],64 µg/mL
same,MIC,[14],64 µg/mL
same,Selectivity Index,[15],1
same,MIC,[16],8 µg/mL
same,MIC,[17],8 µg/mL
same,Selectivity Index,[18],1
same,MIC,[19],8 µg/mL
same,MIC,[20],2 µg/mL
same,Selectivity Index,[21],4
same,MIC,[22],16 µg/mL
same,MIC,[23],16 µg/mL
same,Selectivity Index,[24],1
same,MIC,[25],16 µg/mL
same,MIC,[26],2 µg/mL
same,Selectivity Index,[27],8
same,MIC,[28],8 µg/mL
same,MIC,[29],4 µg/mL
same,Selectivity Index,[30],2
same,MIC,[31],> 64 µg/mL
same,MIC,[32],16 µg/mL
same,Selectivity Index,[33],>4
same,MIC,[34],> 64 µg/mL
same,MIC,[35],> 64 µg/mL
same,Selectivity Index,[36],1 - 4
same,MIC,[37],> 64 µg/mL
same,MIC,[38],> 64 µg/mL
same,Selectivity Index,[39],1 - 4
same,MIC,[40],64 µg/mL
same,MIC,[41],64 µg/mL
same,Selectivity Index,[42],1
same,MIC,[43],> 64 µg/mL
same,MIC,[44],> 64 µg/mL
same,Selectivity Index,[45],1 - 4
